Results collected from several papers.
Protocols differ between the studies behind these lines.
Target: Cytochrome P450 2C9 (CYP2C9, Homo sapiens, UniProt P11712)
Observed: enzyme activity
Mode: inhibitor

SMILES | assay | test system | conditions | quantity | result
C=CC(=O)Nc1cc(Nc2nccc(Nc3cc(Cl)c(F)cc3C(C)(C)O)n2)c(OC)cc1N1CC[C@@H](N(C)C)C1 |  | human, liver microsomes |  | IC50 | > 30 µM
Cc1ccc2nc(-c3ccccc3)c(CNc3ccc(F)cc3)n2c1 |  |  |  | IC50 | 0.41 µM
COc1ccc2c(Cc3ccccc3F)c3[n+](cc2c1OC)CCc1cc2c(cc1-3)OCO2 |  |  |  | IC50 | > 10 µM
CCc1cc(/C(C)=N/OCc2ccc(C3CCCCC3)c(C(F)(F)F)c2)ccc1CN1CC(C(=O)O)C1 |  | human, liver microsomes | 20 min | IC50 | ~1.3 µM
Ic1ccc(CSCn2ccnc2)cc1 |  | MFC | 30 min, pH 7.4 | IC50 | 0.155 µM
O=C(NCCN1CCCC1)c1cc(-c2ccc(CN3CCOCC3)cc2)nc2ccc(F)cc12 |  | human, liver microsomes |  | IC50 | > 100 µM
Nc1nc(N)c2nc(CNc3ccc(C(=O)NCCc4ccccc4)cc3)cnc2n1 | luciferase |  |  | IC50 | 18.6 µM
C[C@H]1CN(c2n[nH]c3nc(N[C@H]4CC[C@H](NS(=O)(=O)CCC(F)(F)F)CC4)ncc23)CCO1 |  |  |  | IC50 | > 100 µM
Cc1cc(C)c2c(c1)[C@@H](N(Cc1cc(C(F)(F)F)cc(C(F)(F)F)c1)c1nnn(C)n1)CCCN2C[C@H]1CC[C@H](C(=O)O)CC1 |  | human, liver microsomes | pH 7.4 | Ki | 0.57 µM
C[C@@H](c1ccc2nccn2c1)n1nnc2ncc(-c3cnn(C)c3)nc21 |  | human, liver microsomes | pH 7.4 | IC50 | 4.7 µM
CCCOC(=O)C1CCN(C(=O)c2ccc(N(C)Cc3cnc4nc(N)nc(N)c4n3)cc2)CC1 | luciferase |  |  | IC50 | 5.5 µM
COc1ccn2c(Nc3ccccc3F)c(-c3ccncn3)nc2c1 |  |  |  | IC50 | 0.41 µM
Nc1nc(N)c2nc(CNc3ccc(C(=O)c4ccccc4)cc3)cnc2n1 | luciferase |  |  | IC50 | 25.1 µM
Cc1cc2c(F)c(Oc3ncnn4cc(OC[C@@H](C)O)c(C)c34)ccc2[nH]1 | fluorescence |  | 15 min | IC50 | 1.39 µM
COc1ccc2c(Cc3ccccc3F)c3n(c(=O)c2c1OC)CCc1cc2c(cc1-3)OCO2 |  |  |  | IC50 | > 10 µM
